Test results taken from ChEMBL document CHEMBL3085673, “The design of a novel series of muscarinic receptor antagonists leading to AZD8683, a potential inhaled treatment for COPD” (Bioorg Med Chem Lett, 2013).

Assays:
[1] = Plasma protein binding in human; type: ADME, cell-free; conditions: read-out: PPB (converted)
Cavia porcellus [2] = experiment: Toxicity in guinea pig assessed as reduction of pilocarpine-induced salivation administered via intranasal administered for 4 hrs followed by pilocarpine challenge measured every 5 mins for 15 mins; type: organism-based
Method in brief: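 Compound or vehicle given intranasally under halothane. At 4 h, animals were anaesthetised with urethane and the mouth dried with gauze for 5 min. Baseline saliva taken on a pre-weighed pad over 5 min. Pilocarpine 0.6 mg/kg given subcutaneously, then pads replaced every 5 min for 15 min and saliva quantified by pad weight gain.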

[3] = target: Muscarinic acetylcholine receptor M3 (Homo sapiens, UniProt P20309); experiment: Displacement of [3H]NMS from recombinant human M3 receptor expressed in CHO-K1 cells after 16 hrs by SPA method; type: cell-based
Muscarinic acetylcholine receptor M3 (Homo sapiens, UniProt P20309), sequence (P20309 whole entry): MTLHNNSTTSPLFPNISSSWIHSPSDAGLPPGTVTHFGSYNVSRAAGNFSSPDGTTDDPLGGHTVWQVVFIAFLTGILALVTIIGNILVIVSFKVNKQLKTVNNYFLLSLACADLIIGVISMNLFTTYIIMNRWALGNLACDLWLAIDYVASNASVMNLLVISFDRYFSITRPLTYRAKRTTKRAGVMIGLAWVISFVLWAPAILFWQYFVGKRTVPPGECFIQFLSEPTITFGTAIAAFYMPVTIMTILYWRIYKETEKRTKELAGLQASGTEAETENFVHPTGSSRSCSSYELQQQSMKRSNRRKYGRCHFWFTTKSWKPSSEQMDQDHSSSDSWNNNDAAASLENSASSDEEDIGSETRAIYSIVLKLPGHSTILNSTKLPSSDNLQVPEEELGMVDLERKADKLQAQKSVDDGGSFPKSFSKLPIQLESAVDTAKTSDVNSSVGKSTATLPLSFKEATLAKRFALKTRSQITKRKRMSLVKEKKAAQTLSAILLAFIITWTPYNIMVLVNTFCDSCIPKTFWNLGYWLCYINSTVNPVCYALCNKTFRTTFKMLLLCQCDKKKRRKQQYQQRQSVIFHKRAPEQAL
Method in brief: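 Nonspecific binding defined with atropine 1 µM; eight total-binding replicates per plate. Incubated at room temperature at least 16 h to equilibrium before counting; n ≥ 2.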

Cavia porcellus [4] = experiment: Inhibition of methacholine-induced bronchoconstriction in Dunkin-Hartley guinea pig administered via intratracheal/intranasal after 24 hrs relative to control; type: functional
Method in brief: (§1)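 Dunkin-Hartley guinea pigs dosed in 0.9% saline by intratracheal or intranasal microsprayer under halothane. At 2, 4, 24 or 48 h, animals were terminally anaesthetised with pentobarbitone and ventilated at 60 breaths/min, 2 mL tidal volume. Peak respiratory resistance measured after IV methacholine 10 μg/kg. Percent inhibition calculated against a time-matched vehicle group. For duration, dosing was at the ED80 dose, measured or predicted from trachea potency.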

[5] = Half life in guinea pig lung administered via intratracheal instillation at 1 ug/kg by HPLC-MS analysis; type: ADME, tissue-based, Cavia porcellus; conditions: inhaled or intranasal, 0.001 mg/kg
Method in brief: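 Halothane-anaesthetised guinea pigs given 1 μg/kg by intratracheal instillation. Lungs collected at 0.25-24 h after barbiturate overdose, homogenised in phosphate buffer and added to ice-cold methanol. Supernatant analysed by mass spectrometry/HPLC.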

Cavia porcellus [6] = experiment: Inhibition of methacholine-induced bronchoconstriction in Dunkin-Hartley guinea pig administered via intratracheal/intranasal after 2 to 4 hrs relative to control; type: functional; conditions: inhaled or nasal; method in brief: as §1
[7] = target: Muscarinic acetylcholine receptor M3 (Cavia porcellus, UniProt Q8VH26); experiment: Antagonist activity at M3 receptor in Dunkin-Hartley guinea pig trachea assessed as inhibition of methacholine-induced airway smooth muscle contraction after 1 to 4 hrs; conditions: read-out: pA2 (converted)
Muscarinic acetylcholine receptor M3 (Cavia porcellus, UniProt Q8VH26), sequence (Q8VH26 whole entry): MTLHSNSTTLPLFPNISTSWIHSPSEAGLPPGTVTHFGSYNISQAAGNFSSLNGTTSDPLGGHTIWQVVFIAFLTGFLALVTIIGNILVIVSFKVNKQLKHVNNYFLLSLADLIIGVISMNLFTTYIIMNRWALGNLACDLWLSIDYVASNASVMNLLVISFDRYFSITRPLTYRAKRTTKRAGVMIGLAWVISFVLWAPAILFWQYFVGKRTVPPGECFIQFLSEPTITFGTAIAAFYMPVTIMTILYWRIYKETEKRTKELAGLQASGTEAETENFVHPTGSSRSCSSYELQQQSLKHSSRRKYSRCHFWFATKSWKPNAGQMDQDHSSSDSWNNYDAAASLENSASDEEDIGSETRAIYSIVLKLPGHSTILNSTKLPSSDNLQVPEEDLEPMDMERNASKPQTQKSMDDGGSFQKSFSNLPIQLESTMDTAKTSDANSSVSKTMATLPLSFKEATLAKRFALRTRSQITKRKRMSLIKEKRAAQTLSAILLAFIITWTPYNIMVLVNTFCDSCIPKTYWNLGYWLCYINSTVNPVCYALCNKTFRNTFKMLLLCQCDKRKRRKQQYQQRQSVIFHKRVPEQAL
Method in brief: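 Isolated guinea pig tracheal rings equilibrated 1 h, re-tensioned to 1 g, primed with methacholine, then a cumulative methacholine curve (3 × 10^-9 to 3 × 10^-5 M). Vehicle or compound equilibrated 1 or 4 h before a second curve (3 × 10^-9 to 1 × 10^-3 M final). Isometric force as % of curve-1 maximum. pA2 calculated from vehicle and test A50 values; n = 2.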

[8] = Intrinsic clearance in human liver microsomes; type: ADME; conditions: read-out: CLH
Cavia porcellus [9] = experiment: Inhibition of methacholine-induced bronchoconstriction in Dunkin-Hartley guinea pig administered via intratracheal/intranasal after 48 hrs relative to control; type: functional; method in brief: as §1
[10] = Therapeutic index, ratio of ED80 for methacholine-induced bronchoconstriction in Dunkin-Hartley guinea pig to EC50 for reduction of pilocarpine-induced salivation in guinea pig; type: organism-based, Cavia porcellus; conditions: in vivo, read-out: TI

SMILES | fraction unbound [1] | EC50 (Cavia porcellus [2]) | IC50 [3] | inhibition (INH) (Cavia porcellus [4]) | half-life [5] | ED80 (Cavia porcellus [6]) | Kb [7] | microsomal CLint [8] | inhibition (INH) (Cavia porcellus [9]) | selectivity ratio [10]
O=C(C[N+]12CCC(CC1)[C@@H](OC(=O)C1(C3=CC=CC3)CCCCCC1)C2)Nc1ccon1 | 0.18 | > 10 µg/kg | < 0.0631 nM | 0% | 1140 min | 1 µg/kg | 0.02 nM | 150 µL/min/mg |  | 
C[N+]1(C)[C@@H]2C[C@@H](OC(=O)C(O)(c3cccs3)c3cccs3)C[C@H]1[C@@H]1O[C@@H]12.O.[Br-] [TIOTROPIUM BROMIDE] |  | < 0.3 µg/kg |  | >80% |  | 0.3 µg/kg |  |  | 69% | 
O=C(C[N+]12CCC(CC1)[C@@H](OC(=O)C1(C3=CC=CC3)CCCCCC1)C2)Nc1cnccn1 | 0.075 | > 10 µg/kg | < 0.126 nM | 88% | 1380 min | 1 µg/kg | 0.126 nM | 43 µL/min/mg | 73% | ≥ 10
O=C(O[C@H]1C[N+]2(Cc3nc(-c4ccccc4)no3)CCC1CC2)C1(C2=CC=CC2)CCCCCC1 | 0.01 |  | 0.158 nM |  | 1020 min | 3 µg/kg | 0.398 nM | 102 µL/min/mg | 0% | 
O=C(O[C@H]1C[N+]2(CCCc3ccncc3)CCC1CC2)C1(C2=CC=CC2)CCCCCC1 | 0.12 |  | < 0.0398 nM | 0% | 1140 min | 1 µg/kg | 0.126 nM | 57 µL/min/mg |  | 
O=C(O[C@H]1C[N+]2(Cc3nnc(-c4ccccc4)o3)CCC1CC2)C1(C2=CC=CC2)CCCCCC1 | 0.035 | > 30 µg/kg | 0.316 nM |  | 1320 min | 3 µg/kg | 0.2 nM | 97 µL/min/mg | 0% | 
O=C(O[C@H]1C[N+]2(CCCOc3ccccc3)CCC1CC2)C1(C2=CC=CC2)CCCCCC1 | 0.085 |  | 0.0631 nM | 31% | 612 min | 3 µg/kg | 0.794 nM | 75 µL/min/mg |  | 
Cc1cc(NC(=O)C[N+]23CCC(CC2)[C@@H](OC(=O)C2(C4=CC=CC4)CCCCCC2)C3)no1 | 0.03 | > 30 µg/kg | 0.158 nM | 56% | 1600 min | 3 µg/kg | 0.251 nM | 26 µL/min/mg |  | ≥ 10
O=C(C[N+]12CCC(CC1)[C@@H](OC(=O)C1(C3=CC=CC3)CCCCCC1)C2)Nc1ccccn1 | 0.04 | > 30 µg/kg | 0.158 nM |  | 1540 min | 1 µg/kg | 0.398 nM | 55 µL/min/mg | 84% | ≥ 10
O=C(O[C@H]1C[N+]2(Cc3cc(-c4ccccc4)no3)CCC1CC2)C1(C2=CC=CC2)CCCCCC1 | 0.01 | > 30 µg/kg | 0.251 nM |  | 990 min | 3 µg/kg | 0.316 nM | 63 µL/min/mg | 0% | 
O=C(C[N+]12CCC(CC1)[C@@H](OC(=O)C1(C3=CC=CC3)CCCCCC1)C2)Nc1ccc(Cl)nn1 | 0.04 | > 30 µg/kg | 0.2 nM | 89% | 3400 min | 3 µg/kg | 0.2 nM |  |  | ≥ 10
Cc1cc(CCC[N+]23CCC(CC2)[C@@H](OC(=O)C2(C4=CC=CC4)CCCCCC2)C3)ccn1 | 0.03 |  | < 0.0316 nM | 0% | 2620 min | 1 µg/kg | 0.158 nM | 135 µL/min/mg |  | 
